Compounds with a hit are over-represented: about 1.7% of the library has one in this group of screens.
CAL PDZ FP-1 = CAL PDZ peptide-binding inhibitors, primary screen, biochemical, fluorescence polarization, Cer-tagged CAL PDZ, HTS; AID 504414, 2011; Golgi-associated PDZ and coiled-coil motif-containing protein (Homo sapiens), Q9HD26; actives 0.02% (n = 330,000); purified CAL PDZ, TMR-peptide fluorescence polarization, 1 h; inhibition, % at 20 µM;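 active = highest replicate inhibition of at least 40%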;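 note: plate controls were DMSO neutral control wells for no effect and unlabeled competitor peptide control wells for full effect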
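material = purified tagged CAL PDZ domain construct (CerCALP) | compound dosing = 20 µM, one dose | times = 1 h at RT | measured by = fluorescence polarization from S- and P-plane intensities, G-factor corrected | read-out = inhibition from polarization loss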
CAL PDZ FP-2 = untagged CAL PDZ binding inhibitors, primary screen, biochemical, fluorescence polarization, HTS; Golgi-associated PDZ and coiled-coil motif-containing protein (Homo sapiens), Q9HD26; purified CAL PDZ, TMR-peptide fluorescence polarization, 1 h; inhibition, % at 24.9 µM; actives 0.92% (n = 300,000);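 active = mean inhibition of at least 30% with at least half of replicates also reaching 30%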;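 note: 0% = DMSO neutral control and 100% = excess unlabeled competitor peptide PRC23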
F508del corr = F508del CFTR correction, initial screen, CFBE line, single point; activity (quench increase), % at 7.58 µM; CFBE cells, YFP halide quenching; stimulated with forskolin plus potentiator P3; % fluorescence drop versus neutral controls; actives 0.36% (n = 350,000);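 active = mean added fluorescence quench of at least 8% versus neutral control, with both replicates also reaching 8%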;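 note: cells transiently co-express mutant CFTR-F508del with the halide-sensitive YFP; corrector assay measuring rescue of mutant channel to the surface after 24 h compound exposure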
ARNT TACC3 PPI = disruptors of ARNT/TACC3 protein interaction, primary screen, biochemical, AlphaScreen, single concentration | Transforming acidic coiled-coil-containing protein 3 (Homo sapiens), Q9Y6A5 | AlphaScreen His-ARNT PAS-B/GST-TACC3 binding, luminescence; TACC3 fragment carries E629A point mutation | inhibition, % at 9.99 µM | actives 0.66% (n = 390,000) | AID 623870, 2012;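 active = mean inhibition of replicates at least 50% and at least half of replicates each reaching 50%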;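 note: 0% = complete ARNT plus TACC3 wells and 100% = ARNT alone without TACC3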
miR-122 sensor = miR-122 Renilla sensor signal increase in Huh7, primary screen, miR-122 inhibitor project, cell-based, single point, plate reader; AID 602342, 2012; Huh7 miR-122 Renilla luciferase sensor, 48 h; neutral wells = 0, positive control = 100; actives 0.3% (n = 340,000); activation (reporter increase), % at 12.5 µM;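 active = mean replicate activation score at least 90 and every replicate individually at or above 90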;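 note: higher luciferase means less miR-122 activity so hits act as miR-122 inhibitors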
PGC1a acetyl inh = inhibitors of PGC1a acetylation signal, primary screen, cell-based, U2OS, AlphaScreen, inhibitor mode; inhibition, % at 15.6 µM; AlphaScreen anti-acetyl-lysine; with virally co-expressed GCN5 acetyltransferase; actives 0.17% (n = 350,000);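 active = every replicate shows inhibition of at least 40%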;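 note: 0% = neutral control wells and 100% = positive control wells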
Starred values were filed as active, the others as inactive; / = not tested or not shown; [ ] = dose if it differs, or a comment.

SMILES	CAL PDZ FP-1	CAL PDZ FP-2	F508del corr	ARNT TACC3 PPI	miR-122 sensor	PGC1a acetyl inh
Cc1ccc(/C=N/Nc2ccc(C(=O)O)cc2)s1	0	1	3	-3	0	2
CC(NS(=O)(=O)c1ccc(Cl)c(Cl)c1)C(=O)OCC(=O)Nc1ccc2c(c1)OCO2 (stereo unspecified)	70*	-6	1	1	-2	5
CCOc1ccc(NC(=O)CSc2ccc(-c3ccccn3)nn2)cc1	0	2	/	26*	/	/
O=C(CSc1ncccc1C(=O)O)NC1CCCCCCC1	-1	60*	2	16	-10	-9
COc1ccc(N2CCN(CC(=O)Nc3ncc(C)s3)CC2)cc1	/	-12	-1	-6	/	-2
CCOC(=O)C1=C(C)N=c2s/c(=C\c3ccncc3)c(=O)n2C1c1ccc2c(c1)OCO2 (stereo unspecified)	-1	-3	/	-1	-7	5
Cc1ccc(S(=O)(=O)Nc2cccc3c2O[C@@H](CN(C)Cc2ccc(Cl)c(Cl)c2)[C@H](C)CN([C@H](C)CO)C3=O)cc1	/	/	-1	-3	110*[16.7 µM]	-28
Cc1cccc(C(=O)NCC(=O)OCC(=O)c2cc(C)n(CC3CCCO3)c2C)c1 (stereo unspecified)	0	89*	-1	-4	/	/
C[C@H]1CN([C@@H](C)CO)C(=O)c2cc(NC(=O)Nc3ccccc3)ccc2O[C@H]1CN(C)S(=O)(=O)c1cn(C)cn1	/	/	0	13	-2[16.7 µM]	-4
O=C(NCCCN1CCOCC1)c1sc2cc(Cl)ccc2c1Cl	0	-1	11*	0	/	8
CC(C)C#Cc1cnc2c(c1)C(=O)N([C@H](C)CO)C[C@@H](C)[C@H](CN(C)C(=O)c1cnccn1)O2	/	/	-2	-16	6[16.7 µM]	-3
c1ccc2c(c1)N1CCN=C1N2CCN1CCCCC1	0	/	/	-2	-2	5
CCOc1ccc(S(=O)(=O)NCCN2CCOCC2)c2ccccc12	-2	0	/	-8	108*	-12
C[C@H](CO)N1C[C@H](C)[C@@H](CN(C)C(=O)NC2CCCCC2)Oc2ccc(NC(=O)C3CC3)cc2CC1=O	/	/	-1	1	1[16.7 µM]	10
CC(C)NC(=O)NC(=O)CSc1ccc(S(=O)(=O)N2CCOCC2)cn1	-2	-1	2	4	3	8
CCC(=O)N1[C@H](CO)[C@@H]2c3ccccc3N(C(=O)Nc3ccccc3Cl)C[C@@H]21	/	/	-3	8	-5[16.7 µM]	-1
C[C@@H]1CN([C@@H](C)CO)C(=O)c2cccc(NS(=O)(=O)c3cn(C)cn3)c2O[C@@H]1CN(C)C	/	/	3	0	3[16.7 µM]	-1
O=S(=O)(N[C@@H]1CC[C@@H](CCn2cc(C3CC3)nn2)O[C@@H]1CO)c1ccc(F)cc1	/	/	3	-11	-16[16.7 µM]	-2
COc1ccc(CCNc2nc(-c3ccccn3)cs2)cc1OC	-2	49*	-3	65*	9	/
COc1ccc(-n2nnnc2SCC(=O)c2ccc(O)c(O)c2)cc1	0	-1	/	-2	3	0
CCOc1ccc(C(=O)O/N=C(\N)c2ccccn2)cc1	0	1	8.2*	4	-5	1
O=C(/C(=C(\[O-])c1ccccc1)[n+]1ccc2ccccc2c1)c1ccccc1	-1	-1	-2	50*	/	/
O=C(COc1ccc2ccccc2c1)NNC(=O)Nc1ccccc1F	1	-3	1	-6	-2	-2
CCN(CC(=O)Nc1ccc(NC(C)=O)cc1)C(=O)c1ccc(N2CCC(C)CC2)c([N+](=O)[O-])c1	0	-3	41*	5	19	4
O=C(Nc1ccc(F)cc1)N1C[C@@H]2[C@H](c3ccccc31)[C@H](CO)N2C(=O)Cc1cccnc1	/	/	0	-8	-12[16.7 µM]	2
SMILES	CAL PDZ FP-1	CAL PDZ FP-2	F508del corr	ARNT TACC3 PPI	miR-122 sensor	PGC1a acetyl inh
O=C(CN1CCN(C(=O)C2CCCO2)CC1)Nc1ccc(Cl)cc1 (stereo unspecified)	-1	33*	-3	-1	-2	0
COC(=O)/C(C#N)=C/c1ccc(-c2ccc(S(N)(=O)=O)cc2)o1	-2	36*	5	-5	-7	8
CNC(=O)C[C@H]1CC[C@@H]2[C@H](COc3ccc(NC(=O)c4ccc(F)cc4)cc3C(=O)N2C)O1	/	/	4	4	-3[16.7 µM]	-1
CCSc1ccccc1C(=O)NCCCn1ccnc1	-1	-3	/	-3	-6	95*
CCOc1cc(/C=C/c2ccc3cccc([N+](=O)[O-])c3n2)cc(Cl)c1O	-1	3	/	-5	113*	/
Cc1cc(C)nc(N/C(=N\S(=O)(=O)Cc2ccccc2)Nc2ccccc2Br)n1	-4	-6	/	/	180*	/
